Ki and Activity data for one molecule are collected here from ChEMBL document CHEMBL2176871, “Development of ligands at γ-aminobutyrric acid type A (GABAA) receptor subtype as new agents for pain relief” (Bioorg Med Chem, 2011).

Data set [1] can be described thus: Displacement of [3H]Ro151788 from GABA(A)/BzR in bovine cerebral cortex membrane. It is filed as cell membranes, Bos taurus. The method in brief: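 Bovine cerebral cortex membranes in 50 mM Tris-citrate pH 7.4; [3H]flumazenil displacement. Compounds first tested at a fixed 10 µM; Ki determined only when inhibition exceeded 80%, using at least six concentrations. Five experiments run in triplicate; IC50 obtained by iterative curve fitting and converted to Ki with the Cheng–Prusoff equation.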
A general note: Loss of bound radioactivity is the signal in a displacement assay; it reports binding, not function.

In another data set the test system is Mus musculus. The experiment in a line: Anxiolytic-like activity in Swiss albino mouse at 10 to 30 mg/kg, po after 30 mins by light/dark box test. It counts as functional, organism-based. The method in brief: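 Male Swiss mice tested in a two-compartment light/dark box. Transfers between compartments and time spent in the lit side recorded. Compound given po 30 min before testing, in 10 ml/kg; flumazenil given i.p. for antagonism; 8 mice per group.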

Data set [2] deals with Rattus norvegicus. As to the kind of experiment: Antinociceptive activity in Sprague-Dawley rat mononeuropathy pain model assessed as increase in injured paw pressure at 60 mg/kg, po after 45 mins by paw pressure test relative to non-treated control. It counts as functional. The method in brief: (§1)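 Chronic constriction injury: loose ligatures placed on the common sciatic nerve under chloral hydrate; contralateral sham dissection. Tested 14 days after surgery. Paw pressure applied at 32 g/s; threshold taken as the force causing the first struggle; cut-off 250 g; pretest outliers (<40 g or >75 g) excluded. Oral dosing in 10 ml/kg; read at 15, 30 and 45 min; compared with a CMC-treated group.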

For data set [3], the system named is Rattus norvegicus. As to the kind of experiment: Antinociceptive activity in Sprague-Dawley rat mononeuropathy pain model assessed as increase in injured paw pressure at 60 mg/kg, po after 30 mins by paw pressure test relative to non-treated control. It counts as functional. The method in brief:
as §1

The subject of data set [4] is Rattus norvegicus. As to the kind of experiment: Antinociceptive activity in Sprague-Dawley rat mononeuropathy pain model assessed as increase in injured paw pressure at 10 mg/kg, po after 45 mins by paw pressure test relative to non-treated control. It is filed as functional. The method in brief:
as §1

Data set [5] relates to Rattus norvegicus. The experiment in a line: Antinociceptive activity in Sprague-Dawley rat mononeuropathy pain model assessed as increase in injured paw pressure at 10 mg/kg, po after 15 mins by paw pressure test relative to non-treated control. It is filed as functional. The method in brief: as §1
Data set [6] deals with Rattus norvegicus. The experiment in a line: Toxicity in Sprague-Dawley rat mononeuropathy pain model assessed as effect on contralateral paw pressure at 60 mg/kg, po after 45 mins by paw pressure test. It counts as organism-based. More on the design: dose 60 mg/kg, route oral. Conditions: in vivo, 0.75 h. The method in brief: (§2)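 Same sciatic-ligation rat model, 14 days after surgery. Threshold measured on the non-operated contralateral hind paw by analgesimeter at 32 g/s; first-struggle endpoint; 250 g cut-off; pretest rats outside 40–75 g rejected. Compound given po in 10 ml/kg; readings at 15, 30 and 45 min.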

The subject of data set [7] is Rattus norvegicus. As to the kind of experiment: Toxicity in Sprague-Dawley rat mononeuropathy pain model assessed as effect on contralateral paw pressure at 30 mg/kg, po after 45 mins by paw pressure test. It counts as organism-based. The arrangement: dose 30 mg/kg, route oral. To be noted: in vivo, 0.75 h. The method in brief:
as §2

Data set [8] relates to Rattus norvegicus. The experiment in a line: Toxicity in Sprague-Dawley rat mononeuropathy pain model assessed as effect on contralateral paw pressure at 10 mg/kg, po after 45 mins by paw pressure test. It is filed as organism-based. The arrangement: dose 10 mg/kg, route oral. Conditions: in vivo, 0.75 h. The method in brief:
as §2

The test system of data set [9] is Rattus norvegicus. As to the kind of experiment: Toxicity in Sprague-Dawley rat mononeuropathy pain model assessed as effect on contralateral paw pressure at 1 mg/kg, po after 45 mins by paw pressure test. The arrangement: dose 1 mg/kg, route oral. It counts as organism-based. Conditions: in vivo, 0.75 h. The method in brief: as §2

Calls of active or inactive are those of the source.

In [1], `Cc1cnn2c1n[n+]([O-])c1ccc(OCc3ccccc3)cc12` showed a Ki of 4.66 nM. Besides, the outcome in the data set on Mus musculus was Active. For the same molecule, the Activity in the data set with Rattus norvegicus [2] is 31.5 g; in the data set on Rattus norvegicus [3] it was 40.8 g; in the data set with Rattus norvegicus [4], 30.4 g; with Rattus norvegicus [5] it was 48.7 g; with Rattus norvegicus [6] it was 57.2 g; with Rattus norvegicus [7], 60.5 g. Besides, the Activity in the data set with Rattus norvegicus [8] was 63.5 g; in the data set on Rattus norvegicus [9], 59.1 g.

In general, Ki refers to a measure of affinity in units of concentration, obtained from inhibition or displacement.
